Data on 31 compounds can be found in ChEMBL document CHEMBL1149562, “Identification and optimization of novel 1,3,4-oxadiazole EP1 receptor antagonists” (Bioorg Med Chem Lett, 2007).

pIC50, pKi: −log10 of the molar value. A value given as a limit tells only on which side of the number the result lay.

For assay [1], the target named is T1, Prostaglandin E2 receptor EP1 subtype (Homo sapiens, UniProt P34995).
T1 sequence (P34995 whole entry): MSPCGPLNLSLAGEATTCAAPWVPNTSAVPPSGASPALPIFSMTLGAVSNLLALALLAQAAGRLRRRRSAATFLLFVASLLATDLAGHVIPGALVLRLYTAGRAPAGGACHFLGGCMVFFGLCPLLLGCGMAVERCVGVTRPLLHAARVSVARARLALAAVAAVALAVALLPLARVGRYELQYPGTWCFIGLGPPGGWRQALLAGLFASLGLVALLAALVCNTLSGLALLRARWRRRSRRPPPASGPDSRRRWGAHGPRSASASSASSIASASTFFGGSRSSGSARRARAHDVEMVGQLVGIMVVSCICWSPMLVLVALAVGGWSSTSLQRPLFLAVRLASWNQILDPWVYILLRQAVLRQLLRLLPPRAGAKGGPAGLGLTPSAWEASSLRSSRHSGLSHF
The assay is described as follows: Antagonist activity at human recombinant EP1 receptor expressed in CHO cells assessed as inhibition of PGE2-induced calcium mobilization by FLIPR. The class given is functional, cell-based. A digest of the protocol: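 Functional antagonism in CHO cells expressing recombinant human EP1 receptor; blockade of PGE2-driven intracellular Ca2+ mobilization read by FLIPR, reported as pKi. Values are means of at least three experiments, with some from two.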

The target of assay [2] is T1, Prostaglandin E2 receptor EP1 subtype. Briefly: Displacement of [3H]PGE2 from human recombinant EP1 receptor expressed in CHO cell membrane. The note with it: for IC50: read-out: Log IC50 (converted); for pIC50: read-out: IC50. It counts as cell membranes. A digest of the protocol:
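Radioligand binding using [3H]-PGE2 on membranes of CHO cells expressing recombinant human EP1 receptor; affinity expressed as pIC50. Values are means of at least three experiments.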

`Cc1ccc(S(=O)(=O)N(Cc2nnc(Cc3ccc(C(F)(F)F)cc3)o2)c2cccc(Cl)c2C)cc1`: the pKi in assay [1] is 6.80. The IC50 in assay [2] is 50.1 nM.
For `COc1ccc(Cc2nnc(CN(c3cccc(Cl)c3Cl)S(=O)(=O)c3ccc(C)cc3)o2)cc1`, in that order: 7.40 and 7.94 nM.
For `CCOc1ccc(Cc2nnc(CN(c3ccccc3CC)S(=O)(=O)c3ccc(C)cc3)o2)cc1`, in that order: 7.40 and 126 nM.
For `COc1ccc(Cc2nnc(CN(c3cccc(Cl)c3Cl)S(=O)(=O)c3ccc(Cl)cc3)o2)cc1`, in that order: 7.20 and 20 nM.
For `Cc1ccc(S(=O)(=O)N(Cc2nnc(Cc3ccc(F)cc3)o2)c2cccc(Cl)c2C)cc1`, the pKi in assay [1] is 6.30. Besides, the IC50 in assay [2] was 200 nM.
For `CCc1ccccc1N(Cc1nnc(Cc2ccccc2)o1)S(=O)(=O)c1ccc(C)cc1`, in that order: 6.40 and 1000 nM.
For the compound `Cc1ccc(S(=O)(=O)N(Cc2nnc(Cc3c(Cl)cccc3Cl)o2)c2cccc(Cl)c2C)cc1`, the pKi in assay [1] was 6.30. In addition, the IC50 in assay [2] is 63.1 nM.
For `CCc1ccccc1N(Cc1nnc(Oc2ccc(OC)cc2)o1)S(=O)(=O)c1ccc(C)cc1`, in that order: 7.00 and greater than 1000 nM.
As for `CCc1ccccc1N(Cc1nnc(Cc2ccc(Cl)cc2)o1)S(=O)(=O)c1ccc(C)cc1`, in assay [1], the negative logarithm of the Ki (pKi) was 6.50. The IC50 in assay [2] is 398 nM.
On to `Cc1ccc(S(=O)(=O)N(Cc2nnc(Cc3cccc(F)c3)o2)c2cccc(Cl)c2C)cc1`, for which the pKi in assay [1] is 6.30. Also, the IC50 in assay [2] is 316 nM.
For `CCc1ccccc1N(Cc1nnc(CNc2ccc(OC)cc2)o1)S(=O)(=O)c1ccc(C)cc1`, in that order: 6.10 and 501 nM.
On to `COc1ccc(Cc2nnc(CN(c3cccc(C(F)(F)F)c3C)S(=O)(=O)c3ccc(C)cc3)o2)cc1`, for which, in assay [1], the negative logarithm of the Ki (pKi) is 6.40. Moreover, the IC50 in assay [2] was 63.1 nM.
For `COc1ccc(Nc2nnc(CN(c3cccc(Cl)c3Cl)S(=O)(=O)c3ccc(C)cc3)o2)cc1`, in that order: 7.30 and 39.8 nM.
On to `CCc1ccccc1N(CC(=O)OCc1ccc(OC)cc1)S(=O)(=O)c1ccc(C)cc1`, for which the pIC50 in assay [2] was 7.20.
As for `CCc1ccccc1N(Cc1nnc(Cc2ccc(OC)cc2)o1)S(=O)(=O)c1ccc(C)cc1`, the pKi in assay [1] was 6.20. In assay [2], the pIC50 was 6.90.
As for `Cc1ccc(S(=O)(=O)N(Cc2nnc(Cc3ccc(Cl)cc3Cl)o2)c2cccc(Cl)c2C)cc1`, the pKi in assay [1] was 6.00. The IC50 in assay [2] is 63.1 nM.
On the same counts, the results for `Cc1ccc(S(=O)(=O)N(Cc2nnc(Cc3ccccc3F)o2)c2cccc(Cl)c2C)cc1` are 6.20 and 501 nM.
In the case of `COc1ccc(NCc2nnc(CN(c3cccc(Cl)c3C)S(=O)(=O)c3ccc(C)cc3)o2)cc1`, the pKi in assay [1] is 7.10. Also, the IC50 in assay [2] is 20 nM.
As to `CCc1ccccc1N(CC(=O)NCc1ccc(OC)cc1)S(=O)(=O)c1ccc(C)cc1`, in assay [2], the negative logarithm of the IC50 (pIC50) was 7.60.
On to `CCOc1ccc(Cc2nnc(CN(c3cccc(Cl)c3Cl)S(=O)(=O)c3ccc(C(F)(F)F)cc3)o2)cc1`, for which the pKi in assay [1] is 8.20. The IC50 in assay [2] is 2.51 nM.
For `COc1ccc(Nc2nnc(CN(c3cccc(Cl)c3Cl)S(=O)(=O)c3ccc(C(F)(F)F)cc3)o2)cc1`, in that order: 7.20 and 7.94 nM.
On the same counts, the results for `COc1ccc(Nc2nnc(CN(c3cccc(Cl)c3C)S(=O)(=O)c3ccc(C)cc3)o2)cc1` are 7.10 and 31.6 nM.
For `Cc1ccc(S(=O)(=O)N(Cc2nnc(Cc3cccc(Cl)c3)o2)c2cccc(Cl)c2C)cc1`, in that order: 5.70 and 158 nM.
`Cc1ccc(S(=O)(=O)N(CC(=O)NCCc2ccc(Cl)cc2)c2ccccc2C)cc1`: the concentration for half-maximal inhibition (IC50) in assay [2] is 251 nM.
As for `Cc1ccc(S(=O)(=O)N(Cc2nnc(Cc3ccc(N(C)C)cc3)o2)c2cccc(Cl)c2C)cc1`, the pKi in assay [1] is 7.70. Further, in assay [2], the IC50 is 12.6 nM.
On the same counts, the results for `CCc1ccccc1N(Cc1nnc(COc2ccc(OC)cc2)o1)S(=O)(=O)c1ccc(C)cc1` are 6.90 and 25.1 nM.
Regarding `CCOc1ccc(Cc2nnc(CN(c3cccc(Cl)c3Cl)S(=O)(=O)c3ccc(C)cc3)o2)cc1`, the pKi in assay [1] was 7.50. In assay [2], the half-inhibitory concentration (IC50) was 6.31 nM.
On the same counts, the results for `CCOc1ccc(Cc2nnc(CN(c3cccc(Cl)c3C)S(=O)(=O)c3ccc(C)cc3)o2)cc1` are 7.30 and 3.98 nM.
For `Cc1ccc(S(=O)(=O)N(Cc2nnc(Cc3ccccc3Cl)o2)c2cccc(Cl)c2C)cc1`, in that order: 6.40 and 79.4 nM.
Regarding `COc1ccc(Cc2nnc(CN(c3cccc(Cl)c3C)S(=O)(=O)c3ccc(C)cc3)o2)cc1`, the pKi in assay [1] is 7.40. Moreover, the IC50 in assay [2] was 6.31 nM.
Consider `CCc1ccccc1N(CC(=O)NCCc1ccc(OC)c(OC)c1)S(=O)(=O)c1ccc(C)cc1`, for which the IC50 in assay [2] is 7.94 nM.
